In the library only some 1.7% were active in any assay of this set; here they are far more common.
PP1 counter = PP1-alpha phosphatase inhibitors, primary screen, counter-screen for PP5 inhibitor project, biochemical, fluorescence, OMFP substrate, single point; Serine/threonine-protein phosphatase PP1-alpha catalytic subunit (Homo sapiens), P62136; purified PP1alpha; inhibition, % at 6.7 µM; 320,000 compounds, 0.9% hits; AID 2235, 2010;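 active = inhibition above the mean inhibition of all tested compounds plus 3 SD, computed separately for each screening campaign, cut at about 15% in these data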
PP5 primary = PP5 phosphatase inhibitors, primary screen, biochemical, fluorescence; Serine/threonine-protein phosphatase 5 (Homo sapiens), P53041; purified PP5c, OMFP substrate fluorescence; inhibition, % at 6.7 µM; 320,000 compounds, 0.18% hits;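 active = inhibition above the campaign's mean inhibition across all tested compounds plus 3 SD, cut at about 9.5% in these data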
Target sequence (P53041 whole entry, looked up): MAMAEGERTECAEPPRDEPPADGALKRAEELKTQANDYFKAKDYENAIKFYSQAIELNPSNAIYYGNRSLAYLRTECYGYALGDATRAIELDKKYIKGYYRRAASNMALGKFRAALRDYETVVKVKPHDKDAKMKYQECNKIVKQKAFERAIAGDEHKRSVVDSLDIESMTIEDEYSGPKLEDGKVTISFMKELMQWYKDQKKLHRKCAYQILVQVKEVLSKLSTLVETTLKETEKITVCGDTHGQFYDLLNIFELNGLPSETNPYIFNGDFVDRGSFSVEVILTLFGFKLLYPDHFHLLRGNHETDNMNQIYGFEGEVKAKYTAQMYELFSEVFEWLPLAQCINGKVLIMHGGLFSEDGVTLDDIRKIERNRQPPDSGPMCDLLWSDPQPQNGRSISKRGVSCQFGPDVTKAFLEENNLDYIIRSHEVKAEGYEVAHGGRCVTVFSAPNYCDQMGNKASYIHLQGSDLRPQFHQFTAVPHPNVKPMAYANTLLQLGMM
EBNA-1 inh = EBNA-1 DNA-binding inhibitors, primary screen, biochemical, fluorescence polarization; inhibition, % at 14.8 µM; 300,000 compounds, 0.34% hits; in the data active = inhibition above about 28%
ZTA DNA inh = counter-screen for EBNA-1 inhibitors: inhibitors of Epstein-Barr virus ZTA; ZTA-DNA binding, fluorescence polarization; inhibition, % at 11 µM; 320,000 compounds, 0.15% hits; in the data active = inhibition above about 33%
HCV core dimer = inhibitors of HCV core protein dimerization, primary screen, biochemical, TR-FRET, high-throughput; TR-FRET GST/Flag-core106 dimerization, 1536-well; inhibition, % at 5 µM; 300,000 compounds, 0.33% hits;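 active = inhibition above the mean of all tested compounds plus 3 SD, set per screening campaign, cut at about 45% in these data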
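System: GST-tagged and Flag-tagged HCV core protein residues 1-106 / Input: core106 proteins, GST 13.5 nM and Flag 17 nM / Buffer or medium: KF-containing HEPES buffer, pH 7.45, DTT, CHAPS, BSA / Probe or stimulus: Eu-anti-GST and XL665-anti-Flag labelled anti-tag antibodies / Schedule: 4 h, 22.5 °C incubation / Technique: TR-FRET 671 and 617 nm emission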
Large screens that a line does not name were inactive.

Cc1ccc(NS(=O)(=O)c2ccc(NC(=O)c3ccc(-c4ccccc4)cc3)cc2)c(C)c1	HCV core dimer 46
COc1cc2c(cc1NC(=O)c1cc(-c3ccncc3)nc3ccccc13)oc1ccccc12	PP1 counter 15.4
O=C(Cn1nnc(-c2ccc(Cl)cc2)n1)NCc1ccco1	none
N#Cc1nc(-c2ccc(OCc3ccccc3Cl)cc2)oc1NCCCn1ccnc1	none
CCCCC1=CC2=C(c3ccco3)C(=O)C(C)(OC(=O)c3ccc(OC)cc3)C(=O)C2=CN1Cc1ccco1 (stereo not given)	PP1 counter 16
COc1ccc(C2CC(c3cccs3)=NN2C(=O)CSc2nc(=O)n3ccc(C)cc3n2)cc1 (stereo not given)	HCV core dimer 48
COc1ccc(-c2nn(-c3ccccc3)cc2C(=O)OCC(=O)c2ccc(C)c([N+](=O)[O-])c2)cc1	none
O=C(N/N=C/c1cccnc1)/C(=C\c1cccs1)NC(=O)c1ccccc1	none
Cc1c(C(=O)OCC2CCCO2)[nH]c2c1C(=O)CC(c1ccco1)C2 (stereo not given)	HCV core dimer 86
Cc1[nH]n(-c2ccccc2)c(=O)c1/C=N/Nc1nncc(-c2ccccc2)n1	PP1 counter 17
NS(=O)(=O)c1cccc(NC(=O)COC(=O)C2(c3cccc(F)c3)CCCC2)c1	none
CCC(=O)Nc1cc(C)c(NC(=O)c2ccccc2OC)cn1	none
O=C(Nc1ccc(N2CCCC2)c(Cl)c1)c1cccc(-c2cc3ccccc3oc2=O)c1	PP1 counter 16
Cc1cc(N2C(=O)C(O)=C(C(=O)c3ccco3)C2c2ccc([N+](=O)[O-])cc2)no1 (stereo not given)	none
COc1ccc(CN(C(=O)c2snc(C(N)=O)c2N)C(CC(C)C)C(=O)NC2CCCCC2)cc1 (stereo not given)	none
CN(C)CCn1c(=O)n(Cc2ccco2)c(=O)c2c3c(sc21)CCCCC3	none
Cc1ccc(C(C)C)c(OCc2ccc(C(=O)N/N=C/c3ccc(O)c(O)c3)cc2)c1	none
CCC(C(=O)NC1CCCC1)N(C(=O)c1snc(C(N)=O)c1N)c1ccc(OC)c(OC)c1 (stereo not given)	none
c1ccc(-n2ncc3c2ncn2nc(-c4ccco4)nc32)cc1	HCV core dimer 52
O=C(NCC1(N2CCCCC2)CCCCC1)c1cccc(S(=O)(=O)Nc2ccc(F)cc2)c1	none (no result: EBNA-1 inh, HCV core dimer)
CC1C(=O)C(C)C(c2cc(Cl)ccc2O)NC1c1cc(Cl)ccc1O (stereo not given)	none
COc1ccc(CCn2c(O)cc3nn(-c4nc5ccccc5s4)c(=O)c-3c2C)cc1	PP1 counter 17, HCV core dimer 60
CCN(CC)S(=O)(=O)c1ccc(N2CCCCC2)c(NC(=O)C2=COCCO2)c1	none
CC1CCCCC1Nc1nc2ccc(Cl)cc2n2cnnc12 (stereo not given)	none
CCOC(=O)/C=C1\SCC(=O)N1Cc1nnc(-c2ccccc2Br)o1	HCV core dimer 64
CCN(CC)c1ccc(NC(=O)CSc2ccsc2[N+](=O)[O-])c(C)c1	HCV core dimer 49
CCO/N=C(\C)c1c(O)c2ccccc2n(C)c1=O	none
Cc1ccc(/C=C/C2=Cc3c(sc(NC(=O)CSc4n[nH]c(N)n4)c3C#N)C(C)(C)C2)o1	PP1 counter 57, EBNA-1 inh 49, HCV core dimer 89
c1cncc(N=c2scc(-c3cccc4ccccc34)n2CCCn2ccnc2)c1	PP1 counter 15.8
Cc1cccc(-n2cnc3c(c2=O)c2nc4ccccc4nc2n3Cc2ccco2)c1	HCV core dimer 59.9
Cc1nc2c(C(=O)NCCC(C)C)c[nH]n2c(=O)c1Cc1ccccc1F	PP1 counter 15
CN(C(=O)COC(=O)CNC(=O)c1sc2ccccc2c1Cl)c1ccccc1	none
O=C(c1ccccc1NS(=O)(=O)c1ccc(F)cc1)N1CCOCC1	none
CCOC(=O)/C=c1\s/c(=C\c2ccc(C)cc2)c(=O)n1CC(=O)NCc1ccco1	EBNA-1 inh 45
OCc1cn(-c2ccccc2)nc1-c1ccco1	none
COc1ccc(NS(=O)(=O)c2cc(NC(=O)/C=C/c3cccs3)ccc2N2CCOCC2)cc1	EBNA-1 inh 73
CNc1cncc(C(=O)O)c1	EBNA-1 inh 42.0
CCCCC1=CC2=C(c3ccco3)C(=O)C(C)(OC(=O)c3ccc(OC)cc3)C(=O)C2=CN1C1CCCC1 (stereo not given)	HCV core dimer 59
Cc1ccc(NCc2nnc(SCC(=O)c3ccccc3)n2Cc2ccco2)c(C)c1	HCV core dimer 64
O=C(Nc1nc2n(n1)C(c1ccc(F)cc1)CC(c1ccccc1)N2)c1ccco1 (stereo not given)	none
CC(=O)N1CCN(S(=O)(=O)c2ccc(S(=O)(=O)NC3CC3)cc2)CC1	none
Oc1c(Br)cc(Br)cc1/C=N/Nc1ccc(Cl)nn1	none
COc1ccc(C(=O)Nc2cccc(-c3cc4ccccc4oc3=O)c2)cc1[N+](=O)[O-]	PP1 counter 16
CCCOc1ccc(C(=O)OCC(=O)c2c(N)n(C)c(=O)n(C)c2=O)cc1OCC	none
CC(/C=C1\SC(=S)N(CCCC(=O)Nc2ccc(C(=O)O)c(O)c2)C1=O)=C\c1ccccc1	PP1 counter 17.2
CN(C)CCCNCCCNC(=O)/C(=N\O)c1ccccn1	none
Cc1ccc2oc(-c3ccc(NC(=O)c4ccncc4)cc3O)nc2c1	none
CC(=O)c1ccccn1	none
CN(C)c1ccc(C(=O)OCC(=O)Nc2ccc(S(N)(=O)=O)cc2)cc1	EBNA-1 inh 34, ZTA DNA inh 44
Cc1ccc(NC(=O)c2c(O)c3ccccc3n(C)c2=O)nc1	none
COc1ccc(CC(=O)Nc2ccc(-c3nc4cc(C)ccc4o3)c(O)c2)cc1OC	PP1 counter 16
Fc1ccc(-c2n[nH]c(=S)n2-c2ccc3c(c2)OCCO3)cc1	none
CN1C(=O)c2c(sc3c2CCCC3)NC1c1ccccc1O (stereo not given)	HCV core dimer 55
CC(=O)Nc1c(C(N)=O)oc2ccc(Cl)cc12	none
O=C1CC(c2ccccc2)CC(=O)N1c1ccc(C(F)(F)F)cc1	none (no result: EBNA-1 inh, HCV core dimer)
COc1ccc(-n2c(CN3CCOCC3)nc3ccc([N+](=O)[O-])cc3c2=O)c(OC)c1	HCV core dimer 65
C=CCSc1nc(-c2ccccc2)c(C#N)c(=O)[nH]1	none
Cc1ccc(SCc2nc3ccccc3n2CC(=O)Nc2c(C)cccc2C)cc1	PP1 counter 16.0
NCCC1CCCC(CCN)N1 (stereo not given)	EBNA-1 inh active, ZTA DNA inh active

Assay outcomes (PubChem)
